Three compounds from ChEMBL document CHEMBL1914450, “1,7-Naphthyridine 1-oxides as novel potent and selective inhibitors of p38 mitogen activated protein kinase” (J Med Chem, 2011) can be followed below.

Each structure is given as a SMILES string. Values after ≈ are worked out from the molar mass of the structure shown. Some results are limits rather than exact numbers.

Data set [1] is described as follows: Clearance in Wistar rat at 1 mg/kg, iv by UPLC-MS/MS analysis. As to conditions: in vivo. Also noted: dose 1 mg/kg, route intravenous. The format is ADME, organism-based. The gist of the method: (§1)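 Male Wistar rats received 1 mg/kg iv or 10 mg/kg po. Blood was drawn from the retro-orbital plexus at set time points and centrifuged (3000 rpm, 10 min, 4 °C). Plasma was stored at −20 °C and prepared by protein precipitation for analysis. Oral exposure was measured over 0–6 h. Values are mean ± SD, n = 2.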

Data set [2] can be described thus: Half life in Wistar rat at 1 mg/kg, iv by UPLC-MS/MS analysis. As to conditions: in vivo. The format is ADME, organism-based. Details: dose 1 mg/kg, route intravenous. In a few lines: as §1
Data set [3] can be described thus: Tmax in Wistar rat at 10 mg/kg, po by UPLC-MS/MS analysis. As to conditions: in vivo. Details: dose 10 mg/kg, route oral. It counts as ADME, organism-based. The gist of the method: (§2)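 Wistar rats dosed 1 mg/kg iv or 10 mg/kg po. Blood drawn from the retro-orbital plexus at set time points. Plasma separated by centrifugation (3000 rpm, 10 min, 4 °C) and stored at −20 °C until analysis. Values are mean of n = 2.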

Data set [4] is described as follows: Volume of distribution at steady state in Wistar rat at 1 mg/kg, iv by UPLC-MS/MS analysis. As to conditions: in vivo, read-out: Vdss. Also noted: dose 1 mg/kg, route intravenous. The format is ADME, organism-based. The gist of the method:
as §2

A short description of data set [5]: (§3) Bioavailability in Wistar rat at 10 mg/kg, po and at 1 mg/kg, iv measured up to 6 hrs. The format is ADME, organism-based. As to conditions: Wistar, in vivo. The gist of the method:
as §1

Data set [6] in a line: Cmax in Wistar rat at 10 mg/kg, po by UPLC-MS/MS analysis. As to conditions: in vivo. The format is ADME, organism-based. Details: dose 10 mg/kg, route oral. The gist of the method: as §1
Data set [7] in a line: (§4) AUC (0 to 6 hrs) in Wistar rat at 10 mg/kg, po by UPLC-MS/MS analysis. It counts as ADME, organism-based, Plasma. Also noted: time < 6 hr, dose 10 mg/kg, route oral. As to conditions: Wistar, plasma. The gist of the method:
as §1

Data set [8] is described as follows: Solubility of the compound at pH 1.0. It counts as physicochemical. As to conditions: buffer.
Data set [9] is described as follows: Metabolic stability in rat liver microsomes assessed as metabolic rate at 5 uM after 30 mins by UPLC-MS/MS analysis. As to conditions: read-out: Activity. It counts as ADME, Microsome. In a few lines:
(§5)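 Test compound at 5 μM incubated 30 min at 37 °C with liver microsomes (1 mg/mL protein), with and without NADPH. Parent compound quantified by UPLC-MS/MS. Metabolic rate taken from parent peak area with NADPH versus without.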

Data set [10] in a line: Metabolic stability in human liver microsomes assessed as metabolic rate at 5 uM after 30 mins by UPLC-MS/MS analysis. The format is ADME, Microsome. Particulars: read-out: Activity. The gist of the method:
as §5
A general note: Liver microsomes are a subcellular fraction often used to study metabolism.

Data set [11] relates to Rattus norvegicus. The data set is described as §3. The format is ADME, organism-based. Particulars: in vivo, 6 h. The gist of the method:
as §1

Data set [12] relates to Rattus norvegicus. The data set is described as §4. Details: time < 6 hr, dose 10 mg/kg, route oral. As to conditions: in vivo, 6 h. It counts as ADME, organism-based, Plasma. The gist of the method: as §1
Data set [13] in a line: Solubility of the compound at pH 7.4. As to conditions: buffer. It counts as physicochemical.

What is called clearance is the volume of plasma or blood freed of the substance per unit of time. A low value points to a low capacity for elimination. Broadly, the half-life is the time needed for the level to fall by half in the phase considered. Higher therefore signals slow decline. The Tmax is the time from dosing to the highest level. A word on the bioavailability: it is the share of a dose that reaches the circulation, judged against a reference dose that is usually intravenous. A lower bioavailability goes with little systemic uptake. One may read the Cmax as the peak of the concentration-time curve. A word on the AUC(0-t): it is exposure summed from dosing to a finite time, without extrapolation to infinity. A higher AUC(0-t) goes with high exposure. For `[O-][n+]1ccc2c(-c3ccc(F)cc3F)cc(C3CCNCC3)nc2c1-c1c(Cl)cccc1Cl`, in data set [1], the clearance turned out to be 102 mL/min/kg. The compound also showed a half-life in data set [2] of 138 min. The Tmax in [3] turned out to be 18 min. For the same compound, the Vd in [4] was determined as 13.7 L/kg. The bioavailability in data set [5] is 16%. In addition, in data set [6], the Cmax was determined as 200 nM. Also, the AUC(0-t) at 6 h in data set [7] was determined as 0.48 µM·h.

By solubility is commonly meant how much of the substance goes into solution per volume. A lower solubility goes with a poorly soluble substance. What is called AUC is the area under the concentration-time curve, a measure of exposure. For `Cc1ccccc1-c1c2nccc(-c3ccc(F)cc3F)c2cc[n+]1[O-]`, the half-life in [2] was 444 min. In addition, the time to peak (Tmax) in data set [3] is 210 min. For the same compound, the solubility in [8] came to 41 µg/mL (≈ 118 µM); in data set [13], 27 µg/mL (≈ 77.5 µM). Further, the metabolised at 0.5 h, 5 µM in [9] is 9%; in data set [10], less than 5%. The Vd in [4] turned out to be 1.7 L/kg. This compound also displayed a F in data set [11] of 38%. For the same compound, the concentration in [6] peaked (Cmax) at 5300 nM. In data set [12], the AUC was 29.5 µM·h.

In the case of `[O-][n+]1ccc2c(-c3ccc(F)cc3F)cc(NC3CCNCC3)nc2c1-c1c(F)cccc1F`, in [1], the clearance is 59 mL/min/kg. The compound further showed a half-life in data set [2] of 276 min. The Tmax in data set [3] was found to be 18 min. For the same compound, in data set [4], the Vd worked out at 10.3 L/kg. Also, the bioavailability in [5] was less than 10%. Besides, the Cmax in [6] stood at 90 nM. In [7], this compound displayed an AUC(0-t) at 6 h of 0.05 µM·h.
